Source: ChEMBL document CHEMBL1926652, “Effect of 2',6'-dimethyl-L-tyrosine (Dmt) on pharmacological activity of cyclic endomorphin-2 and morphiceptin analogs” (Bioorg Med Chem, 2011)
The source made the active and inactive calls. Where a SMILES comes first, the peptide text is derived from it. Bridges are numbered along the chain shown (N, C = ends). [ ]: non-standard residue; d: D form. Dmt = Cc1cc(O)cc(C)c1C[C@H](N)C(=O)O

Legend:
Mu-type opioid receptor = Mu-type opioid receptor (Rattus norvegicus, UniProt P33535); assay: Displacement of [3H]DAMGO from Wistar rat mu opioid receptor by liquid scintillation counting
How it was run: (§1)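 Crude membranes from Wistar rat brain incubated with [3H]DAMGO for mu or [3H][Ile5,6]deltorphin-2 for delta. Non-specific binding defined with naloxone. Reaction ended by rapid filtration on GF/B strips soaked in 0.5% […], then two ice-cold Tris-HCl washes. Bound radioactivity counted by liquid scintillation after overnight extraction. IC50 from three independent experiments in duplicate; ratio is delta IC50/mu IC50.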

[1] = molecular target: Delta-type opioid receptor (Rattus norvegicus, UniProt P33533); assay: Displacement of [3H][Ile5,6]deltorphin 2 from delta opioid receptor in Wistar rat brain membrane by liquid scintillation counting; format: cell membranes; how it was run: as §1
Rattus norvegicus = organism: Rattus norvegicus; assay: Selectivity ratio of IC50 for delta opioid receptor in Wistar rat brain membrane to IC50 for mu opioid receptor in Wistar rat brain membrane; format: cell membranes; how it was run: as §1
[2] = Half life in Wistar rat brain at 0.5 mM by RP-HPLC analysis; format: ADME, tissue-based
How it was run: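 Pooled rat brains homogenized in 20 volumes of 50 mM Tris-HCl, pH 7.4. Homogenate at 10 mg protein/ml incubated with an equal volume of 0.5 mM peptide at 37 °C for 0–60 min. Reaction stopped on ice with 1 M HCl, then centrifuged at 20,000g. Three experiments in duplicate.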

Mus musculus [3] = assay: Antinociceptive activity in icv dosed in Swiss albino mouse assessed as paw licking latency by hot plate method; format: functional, organism-based
How it was run: (§2)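 Male Swiss albino mice (20–26 g), 10 per group. Peptides dissolved in DMSO, diluted in saline, given i.c.v. with a Hamilton syringe and 0.5 mm needle, 5 min before testing in dose–response runs. Mouse confined by a plastic cylinder on a 55 °C hot plate. Latencies to paw licking, rearing and jumping recorded, 240 s cut-off. %MPE = (t1−t0)/(t2−t0)×100. ED50 derived from dose–response.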

Mus musculus [4] = assay: Antinociceptive activity in icv dosed in Swiss albino mouse assessed as rearing latency by hot plate method; format: functional, organism-based; how it was run: as §2
Mus musculus [5] = assay: Antinociceptive activity in icv dosed in Swiss albino mouse assessed as jumping latency by hot plate method; format: functional; how it was run: as §2
Mus musculus [6] = assay: Antinociceptive activity in Swiss albino mouse assessed as jumping latency at 3 ug, icv after 5 to 10 mins by hot plate method; format: functional, organism-based; how it was run: as §2
Mus musculus [7] = assay: Antinociceptive activity in icv dosed Swiss albino mouse assessed as jumping latency at 3 ug, icv up to 90 mins by hot plate method; format: functional, organism-based; how it was run: as §2
Mus musculus [8] = assay: Antinociceptive activity in Swiss albino mouse assessed as jumping latency at 10 ug, icv up to 90 mins by hot plate method; format: functional, organism-based; how it was run: as §2
Mus musculus [9] = assay: Antinociceptive activity in Swiss albino mouse assessed as jumping latency at 10 ug, icv after 5 to 10 mins by hot plate method; format: functional, organism-based; how it was run: as §2
Mus musculus [10] = assay: Antinociceptive activity in Swiss albino mouse assessed as jumping latency at 10 ng, icv up to 30 mins by hot plate method; format: functional, organism-based; how it was run: as §2
Mus musculus [11] = organism: Mus musculus; assay: Antinociceptive activity in Swiss albino mouse assessed as jumping latency at 3 ng by hot plate method in presence of beta funaltrexamine; format: functional, organism-based
How it was run: (§3)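 Hot plate test at 55 °C in male Swiss albino mice, 10 per group, with jumping latency read and a 240 s cut-off. Antagonists were given i.c.v.: beta-funaltrexamine, naltrindole at 1 µg/animal, nor-binaltorphimine at 5 µg/animal. Agonist peptides were given i.c.v. at 3 ng/animal. Inhibition of jumping expressed as %MPE.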

Mus musculus [12] = organism: Mus musculus; assay: Antinociceptive activity in Swiss albino mouse assessed as jumping latency at 3 ng by hot plate method in presence of naltrindole; format: functional, organism-based; how it was run: as §3
Mus musculus [13] = organism: Mus musculus; assay: Antinociceptive activity in Swiss albino mouse assessed as jumping latency at 3 ng by hot plate method in presence of norbinaltorphimine; format: functional, organism-based; how it was run: as §3
Brain = assay: Drug uptake in Swiss albino mouse brain 0.01 to 1 mg/kg, iv; format: ADME, organism-based; parameters: dose 0.01-1 mg/kg, route intravenous; details: in vivo
How it was run: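 Blood–brain barrier passage judged in vivo. Peptides at 0.01 and 1 mg/kg were injected intravenously into male Swiss albino mice 30 min before a 55 °C hot plate test. Paw licking, rearing and jumping latencies recorded with a 240 s cut-off and expressed as %MPE.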

Sequence of Mu-type opioid receptor (P33535 whole entry): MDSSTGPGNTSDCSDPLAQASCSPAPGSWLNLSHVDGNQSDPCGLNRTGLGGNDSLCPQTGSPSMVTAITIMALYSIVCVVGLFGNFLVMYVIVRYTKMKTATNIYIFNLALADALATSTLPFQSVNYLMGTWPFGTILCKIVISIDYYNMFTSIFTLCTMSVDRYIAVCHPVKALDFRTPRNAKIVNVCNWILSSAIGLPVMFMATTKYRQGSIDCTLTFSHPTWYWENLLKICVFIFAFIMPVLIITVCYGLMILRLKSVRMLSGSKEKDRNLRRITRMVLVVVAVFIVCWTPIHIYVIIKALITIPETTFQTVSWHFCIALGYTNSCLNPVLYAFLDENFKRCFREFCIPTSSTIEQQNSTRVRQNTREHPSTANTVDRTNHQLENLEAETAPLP
Sequence of Delta-type opioid receptor (P33533 whole entry): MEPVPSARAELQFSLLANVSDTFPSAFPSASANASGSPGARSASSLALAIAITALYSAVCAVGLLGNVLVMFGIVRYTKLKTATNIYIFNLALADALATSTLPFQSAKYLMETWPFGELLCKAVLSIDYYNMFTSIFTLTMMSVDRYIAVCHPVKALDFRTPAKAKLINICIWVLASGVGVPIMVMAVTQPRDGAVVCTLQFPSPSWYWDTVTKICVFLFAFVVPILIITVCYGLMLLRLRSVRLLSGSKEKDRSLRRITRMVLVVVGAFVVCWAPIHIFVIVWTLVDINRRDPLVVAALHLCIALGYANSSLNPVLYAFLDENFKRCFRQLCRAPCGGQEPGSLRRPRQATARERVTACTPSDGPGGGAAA

| Compound | IC50 (Mu-type opioid receptor) [nM] | IC50 [1] [nM] | Ratio IC50 (Rattus norvegicus) | half-life at 500 µM [2] [h] | Activity (Mus musculus [3]) | Activity (Mus musculus [4]) | Activity (Mus musculus [5]) | ED50 (Mus musculus [5]) [µg] | Activity (Mus musculus [6]) | Activity (Mus musculus [7]) | Activity (Mus musculus [8]) | Activity (Mus musculus [9]) | Activity (Mus musculus [10]) | Activity (Mus musculus [11]) | Activity (Mus musculus [12]) | Activity (Mus musculus [13]) | Drug uptake (Brain) |
| --- | --- | --- | --- | --- | --- | --- | --- | --- | --- | --- | --- | --- | --- | --- | --- | --- | --- |
| NC(=O)[C@@H]1CC(=O)NCCCC[C@@H](NC(=O)[C@@H](N)Cc2ccc(O)cc2)C(=O)N[C@@H](Cc2ccccc2)C(=O)N[C@@H](Cc2ccccc2)C(=O)N1 (H-Y[dK]FFD-NH2; lactam 2-5) | 0.56 | 279 | 498 | 6.05 | Dose-dependent effect | Dose-dependent effect | Dose-dependent effect | 0.05 |  |  |  |  |  |  |  |  |  |
| CC(C)[C@H](NC(=O)[C@H](CCC(=O)O)NC(=O)[C@H](Cc1ccccc1)NC(=O)[C@H](C)NC(=O)[C@@H](N)Cc1ccc(O)cc1)C(=O)N[C@H](C(=O)NCC(=O)O)C(C)C [DELTORPHINE II] |  | 0.08 |  |  |  |  |  |  |  |  |  |  |  |  |  |  |  |
| NC(=O)[C@@H]1CC(=O)NCCCC[C@@H](NC(=O)[C@@H](N)Cc2ccc(O)cc2)C(=O)N[C@@H](Cc2ccccc2)C(=O)N2CCC[C@@H]2C(=O)N1 | 89.5 | > 1000 | > 11.2 | 1.95 | Dose-dependent effect | Dose-dependent effect | Dose-dependent effect | 0.02 |  |  |  |  |  |  |  |  |  |
| NC(=O)[C@H](Cc1ccccc1)NC(=O)[C@H](Cc1ccccc1)NC(=O)[C@@H]1CCCN1C(=O)[C@@H](N)Cc1ccc(O)cc1 [ENDOMORPHIN 2] |  |  |  | 0.238 | Dose-dependent effect | Dose-dependent effect | Dose-dependent effect | 5.48 | Active | Active |  |  |  |  |  |  |  |
| NC(=O)[C@@H]1CCCCNC(=O)C[C@@H](NC(=O)[C@@H](N)Cc2ccc(O)cc2)C(=O)N[C@@H](Cc2ccccc2)C(=O)N2CCC[C@@H]2C(=O)N1 | 15.3 | > 1000 | > 65.3 | 1.05 | Dose-dependent effect | Dose-dependent effect | Dose-dependent effect | 0.07 |  |  |  |  |  |  |  |  |  |
| NC(=O)[C@@H]1CCCN1C(=O)[C@H](Cc1ccccc1)NC(=O)[C@@H]1CCCN1C(=O)[C@@H](N)Cc1ccc(O)cc1 [MORPHICEPTIN] (H-YPFP-NH2) | 56.6 | > 1000 | > 17.7 | 0.278 | Dose-dependent effect | Dose-dependent effect | Dose-dependent effect | 5.11 |  |  | Active | Active |  |  |  |  |  |
| Cc1cc(O)cc(C)c1C[C@H](N)C(=O)N[C@@H]1CCCCNC(=O)C[C@@H](C(N)=O)NC(=O)[C@H]2CCCN2C(=O)[C@H](Cc2ccccc2)NC1=O | 5.6 | 132 | 23.5 | > 16.7 | Dose-dependent effect | Dose-dependent effect | Dose-dependent effect | <0.01 |  |  |  |  | Active | inactive | Active | Active | Not Active |
| Cc1cc(O)cc(C)c1C[C@H](N)C(=O)N[C@@H]1CC(=O)NCCCC[C@@H](C(N)=O)NC(=O)[C@H]2CCCN2C(=O)[C@H](Cc2ccccc2)NC1=O | 4.4 | 58.3 | 13.2 | 10.4 | Dose-dependent effect | Dose-dependent effect | Dose-dependent effect | <0.01 |  |  |  |  | Active | inactive | Active | Active | Not Active |
| Cc1cc(O)cc(C)c1C[C@H](N)C(=O)N[C@@H]1CCCCNC(=O)C[C@@H](C(N)=O)NC(=O)[C@H](Cc2ccccc2)NC(=O)[C@H](Cc2ccccc2)NC1=O (H-[Dmt][dK]FFD-NH2; lactam 2-5) | 0.26 | 400 | > 1000 | > 16.7 | Dose-dependent effect | Dose-dependent effect | Dose-dependent effect | 0.02 |  |  |  |  |  |  |  |  |  |
